From ChEMBL document CHEMBL5674875, “RUNX2 expression in thyroid and breast cancer requires the cooperation of three non-redundant enhancers under the control of BRD4 and c-JUN” (Nucleic Acids Res, 2017)
Calls of active or inactive are those of the source. No cut-off for these calls is given here.

What was measured:
[1] = target: Mediator of RNA polymerase II transcription subunit 1 (Homo sapiens) (UniProt Q15648); assay: Inhibition of MED1 in human MDA-MB-231 cells assessed as reduction of […] binding to all active RUNX2 regulatory elements (ENH11,ENH13) at 1 uM by ChIP analysis; type: cell-based
Mediator of RNA polymerase II transcription subunit 1 (Homo sapiens), sequence (Q15648 whole entry): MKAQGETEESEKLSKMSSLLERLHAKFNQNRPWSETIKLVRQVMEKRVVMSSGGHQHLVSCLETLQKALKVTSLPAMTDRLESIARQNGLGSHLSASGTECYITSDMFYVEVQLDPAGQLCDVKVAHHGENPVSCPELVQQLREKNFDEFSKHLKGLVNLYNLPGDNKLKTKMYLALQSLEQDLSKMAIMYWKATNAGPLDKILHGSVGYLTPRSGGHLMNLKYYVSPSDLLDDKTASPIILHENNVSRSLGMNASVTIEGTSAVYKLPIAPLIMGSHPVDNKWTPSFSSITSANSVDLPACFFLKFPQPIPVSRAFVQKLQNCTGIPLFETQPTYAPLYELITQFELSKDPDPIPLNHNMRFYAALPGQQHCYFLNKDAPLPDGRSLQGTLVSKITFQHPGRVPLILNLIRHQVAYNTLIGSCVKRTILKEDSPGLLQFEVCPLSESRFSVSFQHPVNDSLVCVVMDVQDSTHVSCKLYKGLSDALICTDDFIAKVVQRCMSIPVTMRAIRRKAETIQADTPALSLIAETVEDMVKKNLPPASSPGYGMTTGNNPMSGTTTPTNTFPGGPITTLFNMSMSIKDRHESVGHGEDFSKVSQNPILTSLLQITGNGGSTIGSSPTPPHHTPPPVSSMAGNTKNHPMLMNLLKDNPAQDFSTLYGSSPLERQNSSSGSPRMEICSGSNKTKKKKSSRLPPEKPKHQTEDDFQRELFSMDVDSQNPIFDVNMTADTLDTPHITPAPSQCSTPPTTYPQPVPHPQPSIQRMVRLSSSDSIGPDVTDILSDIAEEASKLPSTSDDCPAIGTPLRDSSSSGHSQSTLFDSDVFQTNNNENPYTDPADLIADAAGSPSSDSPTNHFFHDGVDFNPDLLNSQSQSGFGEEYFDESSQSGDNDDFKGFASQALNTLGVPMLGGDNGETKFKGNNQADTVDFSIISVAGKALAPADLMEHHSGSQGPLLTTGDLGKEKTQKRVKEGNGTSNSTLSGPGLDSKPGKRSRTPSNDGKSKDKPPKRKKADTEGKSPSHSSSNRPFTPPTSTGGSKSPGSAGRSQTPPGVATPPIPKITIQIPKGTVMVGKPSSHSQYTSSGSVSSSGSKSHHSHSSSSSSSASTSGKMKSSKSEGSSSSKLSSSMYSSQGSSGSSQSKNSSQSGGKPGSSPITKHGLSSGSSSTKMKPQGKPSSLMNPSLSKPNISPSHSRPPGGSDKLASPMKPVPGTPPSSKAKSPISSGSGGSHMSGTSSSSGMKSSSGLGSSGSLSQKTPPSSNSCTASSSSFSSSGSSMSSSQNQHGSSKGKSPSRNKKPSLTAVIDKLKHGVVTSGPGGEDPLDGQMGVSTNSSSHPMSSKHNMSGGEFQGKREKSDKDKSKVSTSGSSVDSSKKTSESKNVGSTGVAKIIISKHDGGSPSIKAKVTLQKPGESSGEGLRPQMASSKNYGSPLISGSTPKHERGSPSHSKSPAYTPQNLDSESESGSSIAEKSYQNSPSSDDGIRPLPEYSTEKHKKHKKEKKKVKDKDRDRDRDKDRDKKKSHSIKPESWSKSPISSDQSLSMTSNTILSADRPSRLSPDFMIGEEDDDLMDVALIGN
Method in brief: (§1)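 Cells were treated with 1 μM compound or DMSO mock, 24 h unless otherwise specified. ChIP used anti-MED1 antibody at the RUNX2 P2 promoter and active enhancer regions. An unrelated region upstream of P2 served as negative control. Enrichment is expressed as percentage of input.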

MCF7 [2] = assay: Anti-proliferative activity against human MCF7 cells assessed as reduction in cell proliferation incubated for 72 hrs; type: functional, cell-based; conditions: MCF7, 72 h
Method in brief: (§2)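 Cells grown in DMEM with 10% fetal bovine serum at 37°C/5% CO2, then exposed to a series of compound concentrations or DMSO mock. Proliferation curves were recorded for each line.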

TPC1 [3] = assay: Inhibition of c-MYC expression in human TPC1 cells at 0.25 to 1 uM after 6 to 24 hrs by qRT-PCR analysis; type: functional, cell-based; conditions: dose 0.25-1 µM, time 6-24 hrs
Method in brief: (§3)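 Cells in DMEM/10% FBS were treated with the indicated compound concentrations or DMSO mock. Total RNA was purified and reverse-transcribed, and transcript levels were measured by EvaGreen-based qRT-PCR.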

MDA-MB-231 [4] = assay: Inhibition of c-MYC expression in human MDA-MB-231 cells at 0.25 to 1 uM after 6 to 24 hrs by qRT-PCR analysis; type: functional, cell-based; conditions: dose 0.25-1 µM, time 6-24 hrs; method in brief: as §3
[5] = target: Mediator of RNA polymerase II transcription subunit 1 (Homo sapiens) (UniProt Q15648); assay: Inhibition of MED1 in human BCPAP cells assessed as reduction of […] binding to all active RUNX2 regulatory elements (ENH11) at 1 uM by ChIP analysis; type: cell-based; method in brief: as §1
MDA-MB-231 [6] = assay: Anti-proliferative activity against human MDA-MB-231 cells assessed as reduction in cell proliferation incubated for 72 hrs; type: functional, cell-based; conditions: MDA-MB-231, 72 h; method in brief: as §2
MCF7 [7] = assay: Inhibition of c-MYC expression in human MCF7 cells at 0.25 to 1 uM after 6 to 24 hrs by qRT-PCR analysis; type: functional, cell-based; conditions: dose 0.25-1 µM, time 6-24 hrs; method in brief: as §3
BCPAP [8] = assay: Anti-proliferative activity against human BCPAP cells assessed as reduction in cell proliferation incubated for 72 hrs; type: functional, cell-based; method in brief: as §2
TPC1 [9] = assay: Anti-proliferative activity against human TPC1 cells assessed as reduction in cell proliferation incubated for 72 hrs; type: functional, cell-based; conditions: TPC1, 72 h; method in brief: as §2
[10] = target: Mediator of RNA polymerase II transcription subunit 1 (Homo sapiens) (UniProt Q15648); assay: Partial inhibition of MED1 in human MCF7 cells assessed as partial reduction of […] binding to all active RUNX2 regulatory elements (ENH3,ENH13) at 1 uM by ChIP analysis; type: cell-based; method in brief: as §1
[11] = target: Mediator of RNA polymerase II transcription subunit 1 (Homo sapiens) (UniProt Q15648); assay: Inhibition of MED1 in human TPC1 cells assessed as reduction of […] binding to all active RUNX2 regulatory elements (ENH11,ENH13) at 1 uM by ChIP analysis; type: cell-based; method in brief: as §1
BCPAP [12] = assay: Inhibition of c-MYC expression in human BCPAP cells at 0.25 to 1 uM after 6 to 24 hrs by qRT-PCR analysis; type: functional, cell-based; conditions: dose 0.25-1 µM, time 6-24 hrs; method in brief: as §3

**Q.** `Cc1sc2c(c1C)C(c1ccc(Cl)cc1)=N[C@@H](CC(=O)OC(C)(C)C)c1nnc(C)n1-2` was tested. Which inhibition [1] did it give?
**A.** The inhibition was “Active”.

**Q.** What about the IC50 (MCF7 [2]) of the same compound?
**A.** The IC50 was 12 µM.

**Q.** And the inhibition (TPC1 [3])?
**A.** Its inhibition is “inactive”.

**Q.** And the inhibition (MDA-MB-231 [4])?
**A.** The inhibition was “inactive”.

**Q.** And the inhibition [5]?
**A.** The inhibition was “Active”.

**Q.** And the IC50 (MDA-MB-231 [6])?
**A.** Its IC50 is 0.507 µM.

**Q.** And the inhibition (MCF7 [7])?
**A.** Its inhibition is “inactive”.

**Q.** And the IC50 (BCPAP [8])?
**A.** Its IC50 is 0.254 µM.

**Q.** What about the IC50 (TPC1 [9]) of the same compound?
**A.** The IC50 was 0.462 µM.

**Q.** What about the inhibition [10] of the same compound?
**A.** Its inhibition is “Active”.

**Q.** And the inhibition [11]?
**A.** The inhibition was “Active”.

**Q.** What about the inhibition (BCPAP [12]) of the same compound?
**A.** Its inhibition is “inactive”.
